The values that follow come from ChEMBL document CHEMBL1140118, “Design, synthesis, and structure-activity relationships of novel insulin receptor tyrosine kinase activators” (J Med Chem, 2008).

One experiment has as its target Insulin receptor (Mus musculus, UniProt P15208). Description: Activation of insulin receptor tyrosine kinase in mouse 3T3-L1 cells assessed as increase in 2-deoxy-D-[14C]glucose transport in presence of insulin. The experiment is classed as cell-based. Summed up:
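Differentiated, 16 h serum-starved 3T3-L1 adipocytes were exposed to compound plus 5.6 nM insulin (submaximal) for 30 min at 37 °C. They were then pulsed 30 min with 0.5 µCi/mL 2-deoxy-D-[14C]glucose and lysate counts were read. Four concentrations were tested in triplicate. EC50 came from nonlinear regression of untransformed data, given as mean ± SEM when n ≥ 3.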

In experiment [1] the target is Insulin receptor (Homo sapiens) (UniProt P06213). Nature of the experiment: Effect on autophosphorylation of human insulin receptor cytoplasmic kinase domain. Summed up: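 Recombinant human IR cytoplasmic domain (200 ng) in 50 mM Tris pH 7.4 with 2 mM MnCl2, 10 mM MgCl2, 50 µM ATP and [γ-32P]ATP (10 µCi) was incubated with varied compound concentrations for 10 min at 25 °C. Incorporated label was measured by scintillation counting, either of excised SDS-PAGE bands or of TCA precipitates washed with phosphoric acid.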

Experiment [2] has as its target Insulin receptor (Mus musculus) (UniProt P15208). Description: Activation of insulin receptor tyrosine kinase in mouse 3T3-L1 cells assessed as increase in 2-deoxy-D-[14C]glucose transport in absence of insulin. The experiment is classed as cell-based. In short, it runs like this: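 Differentiated 3T3-L1 adipocytes (induced 72 h with dexamethasone, IBMX and insulin, then 48 h with insulin, then 4 days in normal medium) were serum-starved 16 h in 0.1% BSA. Compound was added without insulin for 30 min at 37 °C. Uptake of 0.5 µCi/mL 2-deoxy-D-[14C]glucose over 30 min was read by scintillation counting of lysates after a cold PBS rinse.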

Activity calls are given as the source filed them. The rule behind the calls is not given here.

Sequence of Insulin receptor (P15208 28-748 limits assumed): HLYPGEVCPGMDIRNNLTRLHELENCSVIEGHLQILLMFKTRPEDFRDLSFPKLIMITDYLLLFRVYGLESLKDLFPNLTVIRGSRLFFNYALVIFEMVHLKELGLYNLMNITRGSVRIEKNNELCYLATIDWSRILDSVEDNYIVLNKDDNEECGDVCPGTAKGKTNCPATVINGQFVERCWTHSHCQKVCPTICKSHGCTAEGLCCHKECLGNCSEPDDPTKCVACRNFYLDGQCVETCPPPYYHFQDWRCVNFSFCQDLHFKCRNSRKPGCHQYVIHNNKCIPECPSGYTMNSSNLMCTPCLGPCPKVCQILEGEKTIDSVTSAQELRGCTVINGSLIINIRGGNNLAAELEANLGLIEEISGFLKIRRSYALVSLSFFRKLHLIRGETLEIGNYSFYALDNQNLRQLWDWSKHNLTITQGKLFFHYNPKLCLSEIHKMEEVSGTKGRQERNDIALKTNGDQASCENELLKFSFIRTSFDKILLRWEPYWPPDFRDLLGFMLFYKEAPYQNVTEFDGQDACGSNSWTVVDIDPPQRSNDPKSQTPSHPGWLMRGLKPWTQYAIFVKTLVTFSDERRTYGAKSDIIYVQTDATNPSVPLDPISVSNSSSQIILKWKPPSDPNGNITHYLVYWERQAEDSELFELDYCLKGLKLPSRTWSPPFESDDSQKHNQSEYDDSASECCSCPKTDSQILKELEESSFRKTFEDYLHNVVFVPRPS
Sequence of Insulin receptor (P15208 753-1372 limits assumed): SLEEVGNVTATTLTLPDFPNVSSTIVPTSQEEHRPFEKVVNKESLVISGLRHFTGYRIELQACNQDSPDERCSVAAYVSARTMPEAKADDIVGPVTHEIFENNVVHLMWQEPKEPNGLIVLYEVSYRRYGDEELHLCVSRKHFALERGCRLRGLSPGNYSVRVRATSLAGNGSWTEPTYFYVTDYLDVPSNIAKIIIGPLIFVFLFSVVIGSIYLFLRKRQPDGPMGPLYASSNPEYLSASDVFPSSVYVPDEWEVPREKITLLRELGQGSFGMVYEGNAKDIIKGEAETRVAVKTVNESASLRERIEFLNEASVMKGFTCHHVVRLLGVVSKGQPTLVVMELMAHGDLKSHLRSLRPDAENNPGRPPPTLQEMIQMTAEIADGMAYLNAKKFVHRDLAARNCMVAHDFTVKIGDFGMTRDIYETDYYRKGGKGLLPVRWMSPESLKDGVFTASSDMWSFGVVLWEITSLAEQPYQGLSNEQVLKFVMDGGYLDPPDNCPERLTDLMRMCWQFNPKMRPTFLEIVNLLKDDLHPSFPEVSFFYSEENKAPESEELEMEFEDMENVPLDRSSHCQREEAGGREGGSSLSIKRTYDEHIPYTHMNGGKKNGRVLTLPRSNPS
Sequence of Insulin receptor (Homo sapiens) (P06213 28-758 limits assumed): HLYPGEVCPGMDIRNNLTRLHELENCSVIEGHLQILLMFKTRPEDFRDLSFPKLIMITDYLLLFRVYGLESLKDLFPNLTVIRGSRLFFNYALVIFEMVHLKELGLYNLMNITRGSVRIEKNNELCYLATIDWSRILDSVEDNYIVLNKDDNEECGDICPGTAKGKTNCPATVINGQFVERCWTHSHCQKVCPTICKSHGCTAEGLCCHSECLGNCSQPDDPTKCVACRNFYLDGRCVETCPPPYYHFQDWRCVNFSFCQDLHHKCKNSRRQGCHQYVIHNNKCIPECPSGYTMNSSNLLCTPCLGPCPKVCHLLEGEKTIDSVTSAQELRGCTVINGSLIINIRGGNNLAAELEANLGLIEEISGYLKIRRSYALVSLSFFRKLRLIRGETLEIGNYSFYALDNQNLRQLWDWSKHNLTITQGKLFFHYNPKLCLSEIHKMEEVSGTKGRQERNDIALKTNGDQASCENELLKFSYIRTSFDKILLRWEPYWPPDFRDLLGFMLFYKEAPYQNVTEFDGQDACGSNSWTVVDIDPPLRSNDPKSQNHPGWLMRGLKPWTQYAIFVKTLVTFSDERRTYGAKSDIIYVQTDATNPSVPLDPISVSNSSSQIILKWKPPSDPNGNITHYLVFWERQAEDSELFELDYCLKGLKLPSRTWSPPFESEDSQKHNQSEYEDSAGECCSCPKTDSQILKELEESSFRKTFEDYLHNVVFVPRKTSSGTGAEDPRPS
Sequence of Insulin receptor (Homo sapiens) (P06213 763-1382 limits assumed): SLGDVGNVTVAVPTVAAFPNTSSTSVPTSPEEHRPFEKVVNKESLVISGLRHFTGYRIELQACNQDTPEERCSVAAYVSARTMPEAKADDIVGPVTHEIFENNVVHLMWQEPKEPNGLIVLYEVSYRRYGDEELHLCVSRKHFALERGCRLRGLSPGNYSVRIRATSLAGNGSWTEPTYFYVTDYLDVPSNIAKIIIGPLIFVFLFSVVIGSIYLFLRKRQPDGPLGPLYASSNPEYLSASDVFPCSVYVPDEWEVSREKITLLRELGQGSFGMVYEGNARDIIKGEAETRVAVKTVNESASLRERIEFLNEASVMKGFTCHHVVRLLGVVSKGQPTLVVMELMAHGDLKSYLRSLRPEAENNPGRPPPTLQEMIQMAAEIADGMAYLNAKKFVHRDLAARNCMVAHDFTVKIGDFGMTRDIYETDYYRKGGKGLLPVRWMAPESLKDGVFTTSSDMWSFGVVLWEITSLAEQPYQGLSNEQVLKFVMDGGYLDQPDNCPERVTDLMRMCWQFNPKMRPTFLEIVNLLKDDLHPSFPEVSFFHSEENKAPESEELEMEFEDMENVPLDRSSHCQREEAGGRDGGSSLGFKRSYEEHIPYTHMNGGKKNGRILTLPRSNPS
Sequence of Insulin receptor (Mus musculus) (P15208 28-748 limits assumed): as the sequence (P15208 28-748 limits assumed) above
Sequence of Insulin receptor (Mus musculus) (P15208 753-1372 limits assumed): as the sequence (P15208 753-1372 limits assumed) above

With `O=C(Nc1ccc2ccc(S(=O)(=O)Nc3cccc([N+](=O)[O-])c3)cc2c1)Nc1ccc2ccc(S(=O)(=O)Nc3cccc([N+](=O)[O-])c3)cc2c1`, at Insulin receptor, the EC50 (commonly the concentration that produces a half-maximal response) is > 200 µM.

As to `O=C(O)c1cc(NS(=O)(=O)c2ccc3ccc(N4CCN(c5ccc6ccc(S(=O)(=O)Nc7ccc(Cl)c(C(=O)O)c7)cc6c5)C4=O)cc3c2)ccc1Cl`, at Insulin receptor, the EC50 worked out at 56 µM.

For `O=C(Nc1ccc2ccc(S(=O)(=O)Nc3ccc(Cl)c(C(=O)O)c3)cc2c1)Nc1ccc2ccc(S(=O)(=O)Nc3ccc(Cl)c(C(=O)O)c3)cc2c1`, the EC50 at Insulin receptor is 16 µM.

On to `O=C(Nc1ccc2c(O)cc(S(=O)(=O)Nc3cccc(C(=O)O)c3Cl)cc2c1)Nc1ccc2c(O)cc(S(=O)(=O)Nc3cccc(C(=O)O)c3Cl)cc2c1`, for which, at Insulin receptor, the concentration for a half-maximal effect (EC50) was determined as 121 µM.

On to `O=C(Nc1ccc2c(O)c(/N=N/c3ccc(/N=N/c4ccc(S(=O)(=O)O)cc4)cc3S(=O)(=O)O)c(S(=O)(=O)O)cc2c1)Nc1ccc2c(O)cc(S(=O)(=O)O)c(/N=N/c3ccc(/N=N/c4ccc(S(=O)(=O)O)cc4)cc3S(=O)(=O)O)c2c1`, for which the Activity entry in experiment [1] was “Dose-dependent effect”. Besides, the EC50 at Insulin receptor turned out to be 90 µM. Moreover, in experiment [2], the result was inactive. As to `CNC(=Nc1ccc2ccc(S(=O)(=O)Nc3ccc(Cl)c(C(=O)O)c3)cc2c1)Nc1ccc2ccc(S(=O)(=O)Nc3ccc(Cl)c(C(=O)O)c3)cc2c1`, the EC50 at Insulin receptor was > 200 µM. With `O=C(Nc1ccc2c(O)cc(S(=O)(=O)Nc3cccc(C(=O)O)c3)cc2c1)Nc1ccc2c(O)cc(S(=O)(=O)Nc3cccc(C(=O)O)c3)cc2c1`, the EC50 on Insulin receptor amounted to 43 µM.

For `O=C(Nc1ccc2ccc(S(=O)(=O)Nc3cccc(C(=O)O)c3)cc2c1)Nc1ccc2ccc(S(=O)(=O)Nc3cccc(C(=O)O)c3)cc2c1`, the EC50 at Insulin receptor worked out at 24 µM. Take `O=C(Nc1ccc2ccc(S(=O)(=O)Nc3ccccc3)cc2c1)Nc1ccc2ccc(S(=O)(=O)Nc3ccccc3)cc2c1`: the EC50 at Insulin receptor was > 200 µM. The same measure, in the same setting: the figure for `O=C(Nc1ccc2ccc(S(=O)(=O)Nc3cccc(C(=O)O)c3O)cc2c1)Nc1ccc2ccc(S(=O)(=O)Nc3cccc(C(=O)O)c3O)cc2c1` is 150 µM. For `O=C(Nc1ccc2c(O)cc(S(=O)(=O)Nc3ccccc3C(=O)O)cc2c1)Nc1ccc2c(O)cc(S(=O)(=O)Nc3ccccc3C(=O)O)cc2c1`, the EC50 at Insulin receptor was determined as 93 µM. Take `NS(=O)(=O)c1cccc(NS(=O)(=O)c2ccc3ccc(NC(=O)Nc4ccc5ccc(S(=O)(=O)Nc6cccc(S(N)(=O)=O)c6)cc5c4)cc3c2)c1`: the EC50 at Insulin receptor is > 200 µM.

For `O=C(Nc1ccc2ccc(S(=O)(=O)Nc3cccc(O)c3)cc2c1)Nc1ccc2ccc(S(=O)(=O)Nc3cccc(O)c3)cc2c1`, the EC50 on Insulin receptor is > 200 µM.

With `O=C(Nc1ccc2c(O)cc(S(=O)(=O)Nc3ccc(Cl)c(C(=O)O)c3)cc2c1)Nc1ccc2c(O)cc(S(=O)(=O)Nc3ccc(Cl)c(C(=O)O)c3)cc2c1`, on Insulin receptor, the EC50 was 18 µM. Same read-out and setting: with `O=C(Nc1ccc2c(O)cc(S(=O)(=O)Nc3cccc(C(F)(F)F)c3)cc2c1)Nc1ccc2c(O)cc(S(=O)(=O)Nc3cccc(C(F)(F)F)c3)cc2c1` the figure was > 200 µM; with `O=C(Nc1ccc2ccc(C(=O)Nc3cccc(C(=O)O)c3)cc2c1)Nc1ccc2ccc(C(=O)Nc3cccc(C(=O)O)c3)cc2c1`, > 200 µM.

With `O=C(Nc1ccc2ccc(C(=O)Nc3cccc(S(=O)(=O)O)c3)cc2c1)Nc1ccc2ccc(C(=O)Nc3cccc(S(=O)(=O)O)c3)cc2c1`, the EC50 at Insulin receptor is > 200 µM.

Turning to `NC(=Nc1ccc2ccc(S(=O)(=O)Nc3ccc(Cl)c(C(=O)O)c3)cc2c1)Nc1ccc2ccc(S(=O)(=O)Nc3ccc(Cl)c(C(=O)O)c3)cc2c1`, the EC50 on Insulin receptor stood at 179 µM. Still for that read-out and setting: with `O=C(Nc1ccc2ccc(S(=O)(=O)Nc3ccc(Cl)c(S(=O)(=O)O)c3)cc2c1)Nc1ccc2ccc(S(=O)(=O)Nc3ccc(Cl)c(S(=O)(=O)O)c3)cc2c1` the figure was 6 µM. Same read-out and setting: the figure for `O=C(Nc1ccc2c(O)cc(S(=O)(=O)Nc3cccc(CO)c3)cc2c1)Nc1ccc2c(O)cc(S(=O)(=O)Nc3cccc(CO)c3)cc2c1` is > 200 µM. On to `O=C(Nc1ccc2c(O)cc(S(=O)(=O)Nc3cccc(S(=O)(=O)O)c3)cc2c1)Nc1ccc2c(O)cc(S(=O)(=O)Nc3cccc(S(=O)(=O)O)c3)cc2c1`, for which, in experiment [1], the Activity entry is “Dose-dependent effect”. Further, the EC50 at Insulin receptor is 26 µM. For the compound `N#CN=C(Nc1ccc2ccc(S(=O)(=O)Nc3ccc(Cl)c(C(=O)O)c3)cc2c1)Nc1ccc2ccc(S(=O)(=O)Nc3ccc(Cl)c(C(=O)O)c3)cc2c1`, the EC50 on Insulin receptor is > 200 µM. On to `O=C(Nc1ccc2c(O)cc(S(=O)(=O)Nc3ccc(C(=O)O)cc3)cc2c1)Nc1ccc2c(O)cc(S(=O)(=O)Nc3ccc(C(=O)O)cc3)cc2c1`, for which the EC50 at Insulin receptor turned out to be 103 µM. On the same count and under the same terms, with `O=C(Nc1ccc2ccc(S(=O)(=O)Nc3ccccc3C(=O)O)cc2c1)Nc1ccc2ccc(S(=O)(=O)Nc3ccccc3C(=O)O)cc2c1` the figure was 41 µM. Same read-out and setting: the figure for `O=C(Nc1ccc2ccc(S(=O)(=O)O)cc2c1)Nc1ccc2ccc(S(=O)(=O)Nc3ccc(O)c(C(=O)O)c3)cc2c1` is > 200 µM. On the same count and under the same terms, with `CN(C(=O)N(C)c1ccc2ccc(S(=O)(=O)Nc3ccc(Cl)c(C(=O)O)c3)cc2c1)c1ccc2ccc(S(=O)(=O)Nc3ccc(Cl)c(C(=O)O)c3)cc2c1` the figure was > 200 µM; with `O=C(Nc1ccc2ccc(S(=O)(=O)Nc3ccc(O)c(C(=O)O)c3)cc2c1)Nc1ccc2ccc(S(=O)(=O)Nc3ccc(O)c(C(=O)O)c3)cc2c1`, 9 µM.

With `O=C(O)c1cc(NS(=O)(=O)c2ccc3ccc(NCCNc4ccc5ccc(S(=O)(=O)Nc6ccc(Cl)c(C(=O)O)c6)cc5c4)cc3c2)ccc1Cl`, the EC50 at Insulin receptor is > 200 µM. Turning to `O=C(O)Cc1cccc(NS(=O)(=O)c2cc(O)c3ccc(NC(=O)Nc4ccc5c(O)cc(S(=O)(=O)Nc6cccc(CC(=O)O)c6)cc5c4)cc3c2)c1`, on Insulin receptor, the EC50 is > 200 µM. Same read-out and setting: with `O=C(Nc1ccc2ccc(S(=O)(=O)Nc3ccc([N+](=O)[O-])c(C(=O)O)c3)cc2c1)Nc1ccc2ccc(S(=O)(=O)Nc3ccc([N+](=O)[O-])c(C(=O)O)c3)cc2c1` the figure was 40 µM; with `O=C(Nc1ccc2ccc(S(=O)(=O)Nc3ccc(C(=O)O)cc3)cc2c1)Nc1ccc2ccc(S(=O)(=O)Nc3ccc(C(=O)O)cc3)cc2c1`, 183 µM; with `O=C(Nc1ccc2ccc(S(=O)(=O)Nc3ccc(S(=O)(=O)O)cc3)cc2c1)Nc1ccc2ccc(S(=O)(=O)Nc3ccc(S(=O)(=O)O)cc3)cc2c1`, 94 µM.

Consider `O=C(Nc1ccc2ccc(S(=O)(=O)Nc3cccc(S(=O)(=O)O)c3)cc2c1)Nc1ccc2ccc(S(=O)(=O)Nc3cccc(S(=O)(=O)O)c3)cc2c1`, for which the EC50 on Insulin receptor came to 22 µM. As to `CC(=O)N(CCN(C(C)=O)c1ccc2ccc(S(=O)(=O)Nc3ccc(Cl)c(C(=O)O)c3)cc2c1)c1ccc2ccc(S(=O)(=O)Nc3ccc(Cl)c(C(=O)O)c3)cc2c1`, the concentration for a half-maximal effect (EC50) at Insulin receptor was > 200 µM. The same measure, in the same setting: with `O=C(Nc1ccc2c(O)cc(S(=O)(=O)Nc3ccc(O)c(C(=O)O)c3)cc2c1)Nc1ccc2c(O)cc(S(=O)(=O)Nc3ccc(O)c(C(=O)O)c3)cc2c1` the figure was 43 µM.

In the case of `O=C(Nc1ccc2ccc(S(=O)(=O)O)cc2c1)Nc1ccc2ccc(S(=O)(=O)Nc3ccc(Cl)c(S(=O)(=O)O)c3)cc2c1`, the EC50 on Insulin receptor was > 200 µM. With `O=C(O)c1cc(NS(=O)(=O)c2ccc3ccc(NC(=S)Nc4ccc5ccc(S(=O)(=O)Nc6ccc(Cl)c(C(=O)O)c6)cc5c4)cc3c2)ccc1Cl`, the EC50 on Insulin receptor is 162 µM.

For `CN(c1cccc(S(=O)(=O)O)c1)S(=O)(=O)c1ccc2ccc(NC(=O)Nc3ccc4ccc(S(=O)(=O)N(C)c5cccc(S(=O)(=O)O)c5)cc4c3)cc2c1`, the EC50 at Insulin receptor was 91 µM. On the same count and under the same terms, the figure for `O=C(Nc1ccc2c(O)cc(S(=O)(=O)Nc3cccc(-c4nn[nH]n4)c3)cc2c1)Nc1ccc2c(O)cc(S(=O)(=O)Nc3cccc(-c4nn[nH]n4)c3)cc2c1` is 73 µM; for `N#Cc1cccc(NS(=O)(=O)c2ccc3ccc(NC(=O)Nc4ccc5ccc(S(=O)(=O)Nc6cccc(C#N)c6)cc5c4)cc3c2)c1` it is > 200 µM. With `O=C(Nc1ccc2ccc(S(=O)(=O)Nc3cccc(-c4nn[nH]n4)c3)cc2c1)Nc1ccc2ccc(S(=O)(=O)Nc3cccc(-c4nn[nH]n4)c3)cc2c1`, the EC50 on Insulin receptor amounted to 54 µM.
